Test results: PubChem BioAssay
Calls of active or inactive are those of the source.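 The calls were made as follows, unless noted: active = current rise at least 3 SD above the untreated control mean in each of two repeat wells; inactive = the rest.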

molecular target: Potassium voltage-gated channel subfamily KQT member 1 (Homo sapiens) (UniProt P51787); test: KCNQ1 activators by electrophysiology – IonWorks patch clamp, KCNQ1-CHO cells, orthogonal assay for KCNQ1 potentiator project, confirmation (AID 493184); conditions: automated patch clamp current, at 10 µM
Sequence (P51787 whole entry, looked up): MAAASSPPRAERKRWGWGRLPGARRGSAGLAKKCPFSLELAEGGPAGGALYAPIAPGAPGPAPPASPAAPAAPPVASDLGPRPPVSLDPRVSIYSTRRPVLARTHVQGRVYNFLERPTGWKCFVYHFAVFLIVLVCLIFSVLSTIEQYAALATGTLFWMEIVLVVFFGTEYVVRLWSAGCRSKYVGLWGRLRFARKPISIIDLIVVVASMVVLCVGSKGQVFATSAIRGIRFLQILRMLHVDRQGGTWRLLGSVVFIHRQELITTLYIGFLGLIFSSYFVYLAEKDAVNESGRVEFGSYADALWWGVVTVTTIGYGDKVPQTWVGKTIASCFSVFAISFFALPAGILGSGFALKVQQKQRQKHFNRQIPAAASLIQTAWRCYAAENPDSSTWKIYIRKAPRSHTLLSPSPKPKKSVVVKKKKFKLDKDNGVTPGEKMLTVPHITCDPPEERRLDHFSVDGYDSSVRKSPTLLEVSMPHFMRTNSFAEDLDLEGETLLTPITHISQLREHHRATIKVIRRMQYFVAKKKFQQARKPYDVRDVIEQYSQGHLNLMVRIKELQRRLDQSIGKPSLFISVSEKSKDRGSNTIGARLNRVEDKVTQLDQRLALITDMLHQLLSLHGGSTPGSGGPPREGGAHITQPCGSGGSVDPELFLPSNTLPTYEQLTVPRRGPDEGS
In short: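 Probe or stimulus: depolarizing pulse to +40 mV from -90 mV; Material: CHO cells carrying KCNQ1; Compound: one dose, 10 µM final; Signal: automated voltage clamp, amphotericin B perforated patch; Read-out basis: percent current increase versus pre-compound level; Buffer or medium: pH 7.4 external bath; Replication: duplicates.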

| Compound | outcome |
| --- | --- |
| NC(=O)c1ccc(N2CCNC(=O)C2)c([N+](=O)[O-])c1 | inactive |
| CCOC(=O)CS(=O)(=O)c1nc(-c2ccc(F)cc2)cc(C(F)(F)F)n1 | inactive |
| CCOc1ccccc1NC1=C(Cl)C(=O)N(c2ccccc2)C1=O | inactive |
| C/C(=N\OCC(=O)Nc1ccc(OC(F)(F)F)cc1)c1ccc2c(c1)OCCO2 | inactive |
| COc1ccc(OC)c(Nc2cc3ccccc3c(=O)[nH]2)c1 | inactive |
| CC1(c2ccc(OC(F)F)cc2)NC(=O)N(CC(=O)Nc2ccccc2)C1=O (configuration not stated) | inactive |
| COCC(=O)Nc1nnc(SCC(=O)N2C(C)CCCC2C)s1 (configuration not stated) | inactive |
| COc1ccc(C2c3ccc4ccccc4c3Oc3ncn(CCCO)c(=N)c32)cc1OC (configuration not stated) | inactive |
| CCS(=O)(=O)N1Cc2ccccc2CC1C(=O)Nc1cccc(S(=O)(=O)N(C)C)c1 (configuration not stated) | inactive |
| CCOC(=O)c1sc(NC(=O)c2ccccc2C(=O)O)c(C(=O)OCC)c1C | inactive |
| CCOc1ccc(-n2c(=S)sc3c(=O)n(-c4ccccc4)c(SC)nc32)cc1 | inactive |
| CC(C)COc1ccc(-c2nn(-c3ccccc3)cc2C(=O)Nc2nccs2)cc1 | inactive |
| Cn1c(N/N=C/c2cccs2)cc(=O)n(C)c1=O | inactive |
| O=C(OCc1ccccc1)C1=NNC2C(=O)N(c3ccccc3)C(=O)C12 (configuration not stated) | inactive |
| N#C/C(=C/c1cn(-c2ccccc2)nc1-c1cccc(OCc2ccc(F)cc2)c1)C(=O)NCCCn1ccnc1 | inactive |
| CN(C(=S)NC(=O)c1ccccc1Br)C1CCCCC1 | inactive |
| CC(=O)c1ccc(NC(=S)NC(=O)c2c(Cl)c(C)nn2C)cc1 | inactive |
| O=C(Nc1cccc(-c2nnc(-c3ccco3)o2)c1)c1ccccc1 | inactive |

molecular target: Potassium voltage-gated channel subfamily E member 1 (Homo sapiens) + Potassium voltage-gated channel subfamily KQT member 1 (Homo sapiens) (UniProt P15382+P51787); test: KCNQ1-E1 channel activation – thallium flux, CHO-K1 KCNQ1/E1 cells, selectivity assay for KCNQ1 potentiator project, confirmation (AID 493186;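 active = mean duplicate activation above the buffer control mean plus 5 SD of those controls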); conditions: FluxOR thallium flux, at 10 µM
Sequence (P51787 whole entry, looked up): as the sequence (P51787 whole entry, looked up) above
In short: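 system = KCNQ1/E1-expressing stable CHO-K1 cell line | doses = single compound concentration per well | times = dye 90 min, compound 20 min, room temperature | measured by = FluxOR Tl+ flux fluorescence, kinetic read | evaluation = fluorescence rise relative to baseline, as percent of R-L3 response above buffer | controls = buffer and R-L3 | replicates = duplicate wells per compound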

| Compound | outcome |
| --- | --- |
| S=c1[nH]nc(-c2ccccc2)n1/N=C/c1ccc(-c2ccccc2Cl)o1 | inactive |
| O=C(NC(=S)NC1CCCc2ccccc21)c1ccc(F)cc1 (configuration not stated) | inactive |
| COc1cccc(CN2CCN(Cc3cc4ccccc4[nH]3)CC2CCO)c1 (configuration not stated) | inactive |
| O=C(NC(=S)Nc1nc2c(ccc3ccccc32)s1)c1cccs1 | inactive |
| Cc1ccc(-c2nn(-c3ccccc3)cc2/C=N/n2c(-c3cccs3)n[nH]c2=S)cc1 | inactive |
| O=C(c1nnsc1S(=O)c1ccc(Cl)cc1)N1CCOCC1 (configuration not stated) | inactive |
| Cc1ccc(/C=C2\SC(=S)N(NS(=O)(=O)c3ccc(C)cc3)C2=O)cc1 | inactive |
| COc1ccc(OC)c(Nc2cc3ccccc3c(=O)[nH]2)c1 | inactive |
| CC1(c2ccc(OC(F)F)cc2)NC(=O)N(CC(=O)Nc2ccccc2)C1=O (configuration not stated) | inactive |
| COCC(=O)Nc1nnc(SCC(=O)N2C(C)CCCC2C)s1 (configuration not stated) | inactive |
| COc1ccc(C2c3ccc4ccccc4c3Oc3ncn(CCCO)c(=N)c32)cc1OC (configuration not stated) | inactive |
| CCS(=O)(=O)N1Cc2ccccc2CC1C(=O)Nc1cccc(S(=O)(=O)N(C)C)c1 (configuration not stated) | inactive |
| CC(C)COc1ccc(-c2nn(-c3ccccc3)cc2C(=O)Nc2nccs2)cc1 | inactive |
| O=C(OCc1ccccc1)C1=NNC2C(=O)N(c3ccccc3)C(=O)C12 (configuration not stated) | inactive |
